Test results taken from ChEMBL document CHEMBL1158972, “New cytotoxic beta-carboline alkaloids from the marine bryozoan, Cribricellina cribraria” (J Nat Prod, 1991).
Values after ≈ are worked out from the molar mass of the structure shown. Active and inactive are the calls of the source. The calls are words filed in the database; no cut-off is given here.

Columns and labels:
[1] = test system: Trichophyton mentagrophytes; assay: Antimicrobial activity against Trichophyton mentagrophytes assessed per disk; assay type: functional
Human alphaherpesvirus 1 [2] = assay: Antiviral activity against Herpes simplex virus (type 1 / strain F) ATCC VR 733 in african green monkey BSC1 cells assessed as excess radius from disk edge at 20 ug/disk; assay type: functional, organism-based; details: BSC-1
Method in brief: (§1)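 Disc assay of herpes simplex type I (strain F, ATCC VR 733) on a BSC cell line (ATCC CCL 26). The antiviral zone is scored as excess radius from the disc edge: 2+ = 2-4 mm, 3+ = 4-6 mm, ww = zone over the whole well.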

P388 = assay: Cytotoxicity against mouse P388 cells; assay type: functional, cell-based
Method in brief: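 P-388 leukemia line (ATCC CCL 46). The value is the sample concentration, in ng/ml, that reduces cell growth by 50%.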

Bacillus subtilis = assay: Antimicrobial activity against Bacillus subtilis assessed per disk; assay type: functional
[3] = Cytotoxicity against african green monkey BSC1 cells at 20 ug/disk; assay type: cell-based; details: chlorocebus aethiops, bsc-1
Method in brief: (§2)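 Cytotoxic zone around the disc on a BSC monolayer (ATCC CCL 26), scored as excess radius beyond the disc edge: 2+ = 2-4 mm, 3+ = 4-6 mm, ww = zone over the whole well.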

Poliovirus 1 = assay: Antiviral activity against Polio virus 1 Pfizer vaccine in african green monkey BSC1 cells assessed as excess radius from disk edge at 20 ug/disk; assay type: functional, organism-based; details: BSC-1
Method in brief: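 Disc assay on BSC cell monolayers (ATCC CCL 26) infected with the Pfizer vaccine strain of poliovirus, with the virus grown on BSC cells. Scored by the radius of the antiviral/cytotoxic zone beyond the disc edge: 2+ = 2-4 mm, 3+ = 4-6 mm, ww = zone over the whole well.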

Pseudomonas aeruginosa = assay: Antimicrobial activity against Pseudomonas aeruginosa assessed per disk; assay type: functional
Escherichia coli = assay: Antimicrobial activity against Escherichia coli assessed per disk; assay type: functional
Amorphotheca resinae = assay: Antimicrobial activity against Cladosporium resinae assessed per disk; assay type: functional
Candida albicans = assay: Antimicrobial activity against Candida albicans assessed per disk; assay type: functional
[4] = Cytotoxicity against african green monkey BSC1 cells at 0.4 ug/disk; assay type: cell-based; details: chlorocebus aethiops, bsc-1; method in brief: as §2
[5] = Cytotoxicity against african green monkey BSC1 cells at 2 ug/disk; assay type: cell-based; details: chlorocebus aethiops, bsc-1; method in brief: as §2
Human alphaherpesvirus 1 [6] = assay: Antiviral activity against Herpes simplex virus (type 1 / strain F) ATCC VR 733 in african green monkey BSC1 cells assessed as excess radius from disk edge at 0.4 ug/disk; assay type: functional, organism-based; details: BSC-1; method in brief: as §1
[7] = Cytotoxicity against african green monkey BSC1 cells at 0.5 ug/disk; assay type: cell-based; details: chlorocebus aethiops, bsc-1; method in brief: as §2
Human alphaherpesvirus 1 [8] = assay: Antiviral activity against Herpes simplex virus (type 1 / strain F) ATCC VR 733 in african green monkey BSC1 cells assessed as excess radius from disk edge at 0.5 ug/disk; assay type: functional, BSC-1; details: Human alphaherpesvirus 1, Strain F ATCC VR 733; read-out: IZ; method in brief: as §1
Human alphaherpesvirus 1 [9] = assay: Antiviral activity against Herpes simplex virus (type 1 / strain F) ATCC VR 733 in african green monkey BSC1 cells assessed as excess radius from disk edge at 2 ug/disk; assay type: functional, BSC-1; details: Human alphaherpesvirus 1, Strain F ATCC VR 733; read-out: IZ; method in brief: as §1
[10] = Cytotoxicity against african green monkey BSC1 cells at 10 ug/disk; assay type: cell-based; details: chlorocebus aethiops, bsc-1; method in brief: as §2
[11] = Cytotoxicity against african green monkey BSC1 cells at 40 ug/disk; assay type: cell-based; details: chlorocebus aethiops, bsc-1; method in brief: as §2
Human alphaherpesvirus 1 [12] = assay: Antiviral activity against Herpes simplex virus (type 1 / strain F) ATCC VR 733 in african green monkey BSC1 cells assessed as excess radius from disk edge at 40 ug/disk; assay type: functional, BSC-1; details: Human alphaherpesvirus 1, Strain F ATCC VR 733; read-out: IZ; method in brief: as §1
Human alphaherpesvirus 1 [13] = assay: Antiviral activity against Herpes simplex virus (type 1 / strain F) ATCC VR 733 in african green monkey BSC1 cells assessed as excess radius from disk edge at 10 ug/disk; assay type: functional, organism-based; details: BSC-1; method in brief: as §1
Human alphaherpesvirus 1 [14] = assay: Antiviral activity against Herpes simplex virus (type 1 / strain F) ATCC VR 733 in african green monkey BSC1 cells assessed as excess radius from disk edge at 1 ug/disk; assay type: functional, organism-based; details: BSC-1; method in brief: as §1
[15] = Cytotoxicity against african green monkey BSC1 cells at 5 ug/disk; assay type: cell-based; details: chlorocebus aethiops, bsc-1; method in brief: as §2
[16] = Cytotoxicity against african green monkey BSC1 cells at 1 ug/disk; assay type: cell-based; details: chlorocebus aethiops, bsc-1; method in brief: as §2
Human alphaherpesvirus 1 [17] = assay: Antiviral activity against Herpes simplex virus (type 1 / strain F) ATCC VR 733 in african green monkey BSC1 cells assessed as excess radius from disk edge at 5 ug/disk; assay type: functional, BSC-1; details: Human alphaherpesvirus 1, Strain F ATCC VR 733; read-out: IZ; method in brief: as §1

Compound | MIC [1] [µg] | inhibition zone (IZ) (Human alphaherpesvirus 1 [2]) | IC50 (P388) [µg/mL] | MIC (Bacillus subtilis) [µg] | inhibition zone (IZ) [3] | inhibition zone (IZ) (Poliovirus 1) | MIC (Pseudomonas aeruginosa) [µg] | MIC (Escherichia coli) [µg] | MIC (Amorphotheca resinae) [µg] | MIC (Candida albicans) [µg] | inhibition zone (IZ) [5] | other results
Cc1nccc2c1[nH]c1ccccc12 [HARMAN] | 3.7 | inactive | 25 (≈ 137 µM) | 7.5 | Not Active | inactive | >60 | 60 | 15 | 1.9 |  | 
C=Cc1nccc2c1[nH]c1c(OC)cccc12 | 0.45 |  | 0.1 (≈ 0.446 µM) | 7.5 |  |  | >60 | >60 | 15 | 7.5 | 2 mm | inhibition zone (IZ) [4]: Not Active; inhibition zone (IZ) (Human alphaherpesvirus 1 [6]): inactive; inhibition zone (IZ) [7]: 1 mm; zone of inhibition at 0.5 µg/disc (Human alphaherpesvirus 1 [8]): 1 mm; zone of inhibition at 2 µg/disc (Human alphaherpesvirus 1 [9]): 1 mm
C=Cc1nccc2c1[nH]c1ccccc12 | 0.1 |  | 0.1 (≈ 0.515 µM) | 1.9 |  |  | >60 | 30 | 0.9 | 1.9 | Active | inhibition zone (IZ) [4]: Not Active; inhibition zone (IZ) (Human alphaherpesvirus 1 [6]): inactive; inhibition zone (IZ) [7]: 2 mm; zone of inhibition at 0.5 µg/disc (Human alphaherpesvirus 1 [8]): 1 mm
CCCc1nccc2c1[nH]c1ccccc12 | 15 | inactive | 25 (≈ 119 µM) | >120 | Not Active |  | >60 | >120 | >120 | >120 |  | 
CCc1nccc2c1[nH]c1c(O)cccc12 | 30 | inactive | > 12.5 | 30 | Not Active | inactive | >60 | 30 | >60 | 30 |  | 
CCc1nccc2c1[nH]c1c(OC)cccc12 | 7.5 | inactive | > 12.5 | >60 | Not Active | inactive | >60 | >60 | >60 | 7.5 |  | 
CCCCCCc1nccc2c1[nH]c1ccccc12 | 1.9 |  | 9 (≈ 35.7 µM) | >60 |  |  | >60 | >60 | 7.5 | >60 |  | inhibition zone (IZ) [10]: 1 mm; inhibition zone (IZ) [11]: 1 mm; zone of inhibition at 40 µg/disc (Human alphaherpesvirus 1 [12]): 1 mm; inhibition zone (IZ) (Human alphaherpesvirus 1 [13]): inactive
C=Cc1nccc2c1[nH]c1c(OC(C)=O)cccc12 | 0.9 |  | 0.65 (≈ 2.58 µM) | 7.5 |  |  | >60 | >60 | >60 | 15 | Active | Activity [3]: Active; inhibition zone (IZ) (Human alphaherpesvirus 1 [14]): inactive; inhibition zone (IZ) [15]: 2 mm; inhibition zone (IZ) [16]: Not Active; zone of inhibition at 5 µg/disc (Human alphaherpesvirus 1 [17]): 1 mm
